ChEMBL document CHEMBL4340525, “Tumor-Targeted Delivery of 6-Diazo-5-oxo-l-norleucine (DON) Using Substituted Acetylated Lysine Prodrugs” (J Med Chem, 2019)

Key:
[1] = Prodrug conversion in human P493B cells suspended in human plasma assessed as 6-diazo-5-oxo-L-norleucine formation measured after 1 hr by HRMS analysis; assay type: ADME, cell-based
Method in brief: (§1)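 Metabolite identification: compound was incubated 1 h with 10 million P493B cells suspended in 1 mL human plasma. Cell pellets were collected and metabolites identified by HRMS.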

[2] = Prodrug conversion in human P493B cells suspended in human plasma assessed as 6-diazo-5-oxo-L-norleucine formation at 20 uM measured after 1 hr by LC-MS/MS analysis; assay type: ADME, cell-based
Method in brief: (§2)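 Cells were grown in RPMI 1640 with 10% FBS, washed in DPBS and resuspended in human plasma at 10 million cells/mL. After 5 min preincubation at 37 °C, compound was added at 20 µM final for 1 h. The mix was centrifuged at 10 000g and the washed pellet and plasma were quantified separately. DON was read by LC-MS/MS after dabsyl chloride derivatisation, intact prodrug directly. Standard curves were made in naive cells or plasma.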

[3] = Stability in mouse plasma assessed as parent compound remaining at 20 uM measured after 1 hr by LC-MS/MS analysis
[4] = Stability in swine plasma assessed as parent compound remaining at 20 uM measured after 1 hr by LC-MS/MS analysis; settings: Sus scrofa, pig
[5] = Stability in human plasma assessed as parent compound remaining at 20 uM measured after 1 hr by LC-MS/MS analysis
[6] = Drug level in human P493B cells suspended in human plasma assessed as tumor cell to plasma ratio by measuring 6-diazo-5-oxo-L-norleucine formation at 20 uM measured after 1 hr by LC-MS/MS analysis; assay type: ADME, cell-based; method in brief: as §2
[7] = Stability in human plasma suspended with human P493B cells at 20 uM measured after 1 hr by LC-MS/MS analysis; assay type: ADME, cell-free; method in brief: as §2
[8] = Drug level in human P493B cells suspended in human plasma assessed as tumor cell to plasma ratio by measuring 6-diazo-5-oxo-L-norleucine formation at 20 uM measured after 1 hr by LC-MS/MS analysis relative to 6-diazo-5-oxo-L-norleucine alone; assay type: ADME, cell-based; method in brief: as §2
[9] = Stability in swine jejunum at 20 uM measured after 1 hr by LC-MS/MS analysis; assay type: ADME, tissue-based, Sus scrofa; settings: pig
Method in brief: (§3)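 Washed swine jejunum was diluted 10-fold in 0.1 M potassium phosphate buffer and probe-sonicated. Prodrug was spiked at 20 µM final and incubated 1 h at 37 °C with orbital shaking. Triplicate quench in acetonitrile with losartan internal standard. Percent parent remaining by LC-MS/MS peak-area ratio.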

[10] = Stability in swine liver homogenates assessed as parent compound remaining at 20 uM measured after 1 hr by LC-MS/MS analysis; settings: Sus scrofa, pig, tissue homogenate
[11] = Prodrug conversion in human P493B cells suspended in human plasma assessed as (S)-isopropyl 2-amino-6-diazo-5-oxohexanoate formation measured after 1 hr by HRMS analysis; assay type: ADME, cell-based; method in brief: as §1
[12] = Stability in swine jejunum assessed as parent compound remaining at 20 uM measured after 1 hr by LC-MS/MS analysis; assay type: ADME, tissue-based, Sus scrofa; settings: pig; method in brief: as §3
[13] = Drug level in human P493B cells suspended in human plasma assessed as tumor cell to plasma ratio at 20 uM measured after 1 hr by LC-MS/MS analysis; assay type: ADME, cell-based
Method in brief: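 P493B cells grown in RPMI 1640 with 10% FBS, then suspended in human plasma at 10 million cells/mL. Suspension preincubated 5 min at 37 °C, dosed to a final 20 μM, held 1 h at 37 °C, then spun to separate cells from plasma. DON and intact prodrug in pellet and plasma measured by LC-MS/MS; for DON, after dabsyl chloride derivatization. Ratio = cell DON/plasma DON.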

[14] = (§4) Antiproliferative activity against human P493B cells measured after 72 hrs by CellTiter 96 aqueous one solution cell proliferation assay; assay type: functional, cell-based
Method in brief: (§5)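 P493B lymphoma cells seeded at 20 000 cells/well in growth medium. DMSO stocks added as a 1:10 serial dilution, final 0.2% DMSO. Cells grown 72 h with compound, then given CellTiter 96 AQueous reagent for 2 h and read by absorbance at 490 nm. EC50 obtained by nonlinear regression of log-transformed data.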

Homo sapiens = species: Homo sapiens; experiment: as §4; assay type: functional, cell-based; method in brief: as §5

Stability [3] [%] | Stability [4] [%] | Stability [5] [%] | Stability [9] | Stability [10] [%] | Stability [12] [%] | SMILES | also measured
1 | 85 | 95 | – | – | – | CC(=O)NCCCC[C@H](NC(=O)OC(C)(C)C)C(=O)N[C@@H](CCC(=O)C=[N+]=[N-])C(=O)OC(C)C | Drug metabolism [2]: Metabolite_Detected; Ratio [6]: 13; Stability [7]: Stable; fold change (FC) [8]: 32
30 | 88 | 84 | Unstable | – | – | CCCCCCCCCCCCCCCC(=O)N[C@@H](CCCCNC(C)=O)C(=O)N[C@@H](CCC(=O)C=[N+]=[N-])C(=O)OC(C)C | –
0 | 91 | 95 | – | – | > 50 | CCCCCCCC(=O)N[C@@H](CCCCNC(C)=O)C(=O)N[C@@H](CCC(=O)C=[N+]=[N-])C(=O)OC(C)C | –
0 | 62 | 95 | Unstable | 0 | – | CC(=O)NCCCC[C@H](NC(=O)[C@@H]1Cc2ccccc2CN1)C(=O)N[C@@H](CCC(=O)C=[N+]=[N-])C(=O)OC(C)C | –
0 | 98 | 94 | – | 40 | > 50 | CC(=O)NCCCC[C@H](NC(=O)Cc1c[nH]c2ccccc12)C(=O)N[C@@H](CCC(=O)C=[N+]=[N-])C(=O)OC(C)C | –
2 | 78 | 93 | Unstable | 19 | – | CC(=O)NCCCC[C@H](NC(=O)OCC1c2ccccc2-c2ccccc21)C(=O)N[C@@H](CCC(=O)C=[N+]=[N-])C(=O)OC(C)C | –

Second part, the molecule before the results:

SMILES | Stability [3] [%] | Stability [4] [%] | Stability [5] [%] | Stability [9] | Stability [10] [%] | Stability [12] [%] | also measured
CC(C)OC(=O)[C@@H](N)CCC(=O)C=[N+]=[N-] | – | – | – | – | – | – | Drug metabolism [1]: Metabolite_Detected
CC(=O)NCCCC[C@H](NC(=O)[C@@H](N)Cc1c[nH]c2ccccc12)C(=O)N[C@@H](CCC(=O)C=[N+]=[N-])C(=O)OC(C)C | 0 | 19 | 7 | Unstable | 0 | – | –
CC(C)OC(=O)[C@H](CCC(=O)C=[N+]=[N-])NC(=O)[C@H](CCCCN)NC(=O)C12CC3CC(CC(C3)C1)C2 | – | – | – | – | – | – | Drug metabolism [11]: Metabolite_Detected
CC(=O)NCCCC[C@H](NC(=O)OC12CC3CC(CC(C3)C1)C2)C(=O)N[C@@H](CCC(=O)C=[N+]=[N-])C(=O)OC(C)C | 4 | 77 | 100 | – | – | > 50 | –
CC(=O)NCCCC[C@H](NC(=O)[C@H](Cc1c[nH]c2ccccc12)NC(=O)C(C)(C)C)C(=O)N[C@@H](CCC(=O)C=[N+]=[N-])C(=O)OC(C)C | 0 | 95 | 88 | Unstable | – | – | –
[N-]=[N+]=CC(=O)CC[C@H](N)C(=O)O [6-DIAZO-5-OXO-L-NORLEUCINE] | – | – | – | – | – | – | Ratio [13]: 0.4; EC50 [14]: 10 µM; Activity (Homo sapiens): Dose-dependent effect
CC(=O)NCCCC[C@H](NC(=O)[C@H](Cc1c[nH]c2ccccc12)NC(C)=O)C(=O)N[C@@H](CCC(=O)C=[N+]=[N-])C(=O)OC(C)C | 0 | 75 | 102 | – | 67 | > 50 | Drug metabolism [2]: Metabolite_Detected; Ratio [6]: 11; Stability [7]: Stable; fold change (FC) [8]: 30
CC(=O)NCCCC[C@H](NC(=O)[C@@H]1Cc2ccccc2CN1C(C)=O)C(=O)N[C@@H](CCC(=O)C=[N+]=[N-])C(=O)OC(C)C | 0 | 98 | 110 | – | 72 | > 50 | Drug metabolism [2]: 0.12 µM; Ratio [6]: 46; Stability [7]: Stable; fold change (FC) [8]: 115
